# Values joined by “and” are separate entries in the source; they are usually repeats but may differ in a detail not shown here. Identical values can stand only once. Active and inactive are the calls of the source.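 The calls were made as follows: active = compounds dimming the MITF-driven luciferase signal, with fitted AC50 at most twice the top tested dose; inconclusive = flat curves with moderate signal drop, or poor-quality fits; inactive = the rest.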
# Tested on: SK-MEL-5 TRPM1-promoter luciferase reporter, 24 h
# Assay: TRPM1 promoter luciferase signal reduction, dose response, MITF inhibitor project, cell-based, SK-MEL-5, dry powder samples, set 2 (AID 624290)
# Method in brief: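 Detection: SteadyGlo luciferase luminescence. Material: TRPM1 promoter–luciferase reporter stably expressed in SK-MEL-5 melanoma cells. Incubation: compound pinned one day after plating, 24 h exposure at 37 °C. Read-out basis: luminescence change reflecting TRPM1 promoter activity, decrease as inhibition. Benchmarks: parthenolide positive control.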
row,SMILES,AC50
1,C=CCNC1=C(NS(=O)(=O)c2ccc(Br)cc2)C(=O)c2ccccc2C1=O,6.19 µM
2,CC1CCN(CC(CS(=O)(=O)c2ccc([N+](=O)[O-])cc2)N2CCC(C)CC2)CC1 (stereo not drawn),3.87 µM
3,CN1CCN(C2=C(NS(=O)(=O)c3cccs3)C(=O)c3ccccc3C2=O)CC1,1.94 µM
4,O=C1C(NS(=O)(=O)c2cccs2)=C(N2CCOCC2)C(=O)c2ccccc21,10.2 µM
5,CN1CCN(C2=C(Nc3ccccc3)C(=O)c3ccccc3C2=O)CC1,4.21 µM
6,CCN1c2ccccc2NC2N=C(OC)C(c3ccccc3)C21 (stereo not drawn),2.44 µM
7,COc1ccc(C2=C(NC(=O)c3ccccc3Cl)C(=O)c3ccccc3C2=O)cc1,4.92 µM
8,COc1ccc(C2=C(NC(=O)c3cccc(Cl)c3)C(=O)c3ccccc3C2=O)cc1,15.1 µM
9,CC(=O)NC1=C(c2ccccc2)C(=O)c2ccccc2C1=O,4.94 µM
10,CC(=O)N(C)C1=C(N2CCN(C)CC2)C(=O)c2ccccc2C1=O,0.432 µM
11,CCN(CC)CCCNC1=C(N(C)C(C)=O)C(=O)c2ccccc2C1=O,0.823 µM
12,C=CCNC1=C(N(C)C(C)=O)C(=O)c2ccccc2C1=O,0.0779 µM
13,C=CCNC1=C(NCC=C)C(=O)c2ccccc2C1=O,> 70 µM (inactive)
14,CC(=O)NC1=C(c2ccc(Cl)cc2)C(=O)c2ccccc2C1=O,4.56 µM
15,O=C(NC1=C(c2ccccc2)C(=O)c2ccccc2C1=O)c1ccccc1,3.73 µM
16,CC(=O)NC1=C(c2ccc(Oc3ccccc3)cc2)C(=O)c2ccccc2C1=O,17 µM
17,CCN(CC)CCCCNC1=C(Nc2ccccc2)C(=O)c2ccccc2C1=O,5.75 µM
18,Cc1ccc(C(=O)NC2=C(c3ccccc3)C(=O)c3ccccc3C2=O)o1,4.25 µM
19,C=CCNC1=C(Cl)C(=O)c2ccccc2C1=O,2.22 µM and 1.94 µM
20,CN1CCN(C2=C(NS(=O)(=O)c3ccc(Br)cc3)C(=O)c3ccccc3C2=O)CC1,1.59 µM
21,O=C1C(NS(=O)(=O)c2ccc(Br)s2)=C(N2CCOCC2)C(=O)c2ccccc21,10.5 µM
22,C=CCNC1=C(NCCCN2CCOCC2)C(=O)c2ccccc2C1=O,10.5 µM

row,SMILES,AC50
1,CN1CCN(C2=C(NS(=O)(=O)c3ccccc3)C(=O)c3ccccc3C2=O)CC1,0.984 µM
2,COC1=C(NS(=O)(=O)c2ccccc2)C(=O)c2ccccc2C1=O,4.56 µM
3,O=C1C(NS(=O)(=O)c2ccc(Br)cc2)=C(N2CCSCC2)C(=O)c2ccccc21,13.9 µM
4,COc1ccc(C2=C(NC(C)=O)C(=O)c3ccccc3C2=O)cc1,4.13 µM
5,COc1ccc(C2=C(NC(=O)c3cccc(OC)c3)C(=O)c3ccccc3C2=O)cc1,7.97 µM
6,O=C1C(NS(=O)(=O)c2ccc(Br)cc2)=C(N2CCCCC2)C(=O)c2ccccc21,10.5 µM
7,O=C(NC1=C(c2ccc(OC(F)(F)F)cc2)C(=O)c2ccccc2C1=O)c1ccco1,14.8 µM
8,COc1cccc(-c2cc(C(=O)NC3=C(Cl)C(=O)c4ccccc4C3=O)ccc2OC)c1,2.5 µM
9,O=C(NC1=C(c2ccc(OC(F)(F)F)cc2)C(=O)c2ccccc2C1=O)c1ccc(Br)cc1,16.3 µM
10,O=C1C(NS(=O)(=O)c2ccc(Br)cc2)=C(N2CCN(c3ccccc3)CC2)C(=O)c2ccccc21,21.3 µM
11,O=C1C(NS(=O)(=O)c2ccc(Br)cc2)=C(N2CCOCC2)C(=O)c2ccccc21,6.22 µM
12,NC1=C(c2ccc(OC(F)(F)F)cc2)C(=O)c2ccccc2C1=O,20.9 µM
13,CCN(CC)CCCNC1=C(Nc2ccccc2)C(=O)c2ccccc2C1=O,2.01 µM
14,O=C(NC1=C(N2CCOCC2)C(=O)c2ccccc2C1=O)c1ccc(Br)cc1,4.96 µM
15,C=CCNC1=C(NC(=O)c2ccccc2)C(=O)c2ccccc2C1=O,17.5 µM
16,O=C(NC1=C(N2CCSCC2)C(=O)c2ccccc2C1=O)c1ccc(Br)cc1,6.2 µM
17,O=C1C(Nc2ccccc2)=C(N2CCSCC2)C(=O)c2ccccc21,11.9 µM
18,C=CCNC1=C(NS(=O)(=O)c2cccs2)C(=O)c2ccccc2C1=O,16 µM
19,O=C(NC1=C(c2ccccc2)C(=O)c2ccccc2C1=O)c1ccco1,6.33 µM
20,C=C1C(=O)OC2C1CC/C(C)=C\CCC1(C)OC21 (stereo not drawn),5.01 µM
21,C=CCNC1=C(N2CCN(CC)CC2)C(=O)c2ccccc2C1=O,4.69 µM
